Test results as given in ChEMBL document CHEMBL1131637, “Novel and selective 5-HT2C/2B receptor antagonists as potential anxiolytic agents: synthesis, quantitative structure-activity relationships, and molecular modeling of substituted 1-(3-pyridylcarbamoyl)indolines” (J Med Chem, 1998).

Experiments:
[1] = tested on: Rattus norvegicus; test: Percentage change punished lever presses from mean score on 6-8 rats at 5 mg/kg po1h pretest; type: functional
Procedure, shortened: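 Geller–Seifter conflict test in trained rats, groups of 6–8, oral dosing. Lever pressing for food reward on a multiple schedule: five 3-min VI30 components alternating with five 3-min light-signalled FR5 components, where reward came with footshock (15 ms pulses at 200 ms intervals for 1 s). Punished presses compared with each of 2 preceding vehicle-treated test days by two-way ANOVA of square-root-transformed data.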

[2] = tested on: Rattus norvegicus; test: Percentage change unpunished lever presses from mean score on 6-8 rats at 5 mg/kg po1h pretest; type: functional

**Q.** Which results are given for `CN1C(=O)CN=C(c2ccccc2)c2cc(Cl)ccc21` [DIAZEPAM]?
**A.** Change [1]: 70%; Change [2]: -19%
